Measured values as given in ChEMBL document CHEMBL5058577, “EUbOPEN Chemogenomics Library 2 (Multiplex)” (2022).

Test system: U2OS
Assay: Multiplex assay against U2OS
Assay type: toxicity, cell-based
Conditions: human
Summary of the method: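 Values for tubulin, mitochondrial-mass and membrane-permeability phenotypes are per cents of cells with healthy nuclei. These cells were identified by CellPathfinder machine-learning gating of live cells that had been stained at seeding with Hoechst33342, BioTracker Green Microtubule Cytoskeleton Dye, MitoTracker Red and Annexin V Alexa Fluor 680 and imaged on a CQ1 microscope at 37°C and 5% CO2 after compound addition. The gating first set Hoechst high-intensity objects apart from normal cells, then split normal cells into healthy, pyknosed or fragmented nuclei, and pyknosed cells into mitotic or apoptotic.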

[1] = 12 h, 1 µM, compound concentration 1 uM, replicate 1
[2] = 12 h, 1 µM, compound concentration 1 uM, replicate 2
[3] = 12 h, 10 µM, compound concentration 10 uM, replicate 1
[4] = 12 h, 10 µM, compound concentration 10 uM, replicate 2
[5] = 24 h, 1 µM, compound concentration 1 uM, replicate 1
[6] = 24 h, 1 µM, compound concentration 1 uM, replicate 2
[7] = 24 h, 10 µM, compound concentration 10 uM, replicate 1
[8] = 24 h, 10 µM, compound concentration 10 uM, replicate 2
[9] = 48 h, 1 µM, compound concentration 1 uM, replicate 1
[10] = 48 h, 1 µM, compound concentration 1 uM, replicate 2
[11] = 48 h, 10 µM, compound concentration 10 uM, replicate 1
[12] = 48 h, 10 µM, compound concentration 10 uM, replicate 2

## N#Cc1c(Oc2cccc(OS(=O)(=O)CCCC(F)(F)F)c2)cccc1C(F)(F)F
[1]
  Population Apoptotic (%): 77%
  Population Fragmented Nuclei (%): 27%
  Population Healthy Nuclei (%): 61%
  Population Hoechst High Intensity Objects (%): 3%
  Population Membrane Permeable-Phenotype (%): 4%
  Population Mitochondria Different-Phenotype (%): 2%
  Population Mitotic Cells (%): 22%
  Population Normal (%): 96%
  Population Pyknosed Nuclei (%): 10%
  Population Tubulin-Different-Phenotype (%): 0%
  Total Cell Count: 220
[2]
  Population Apoptotic (%): 81%
  Population Fragmented Nuclei (%): 12%
  Population Healthy Nuclei (%): 76%
  Population Hoechst High Intensity Objects (%): 0%
  Population Membrane Permeable-Phenotype (%): 7%
  Population Mitochondria Different-Phenotype (%): 7%
  Population Mitotic Cells (%): 18%
  Population Normal (%): 99%
  Population Tubulin-Different-Phenotype (%): 8%
  Total Cell Count: 109
[3]
  Population Apoptotic (%): 78%
  Population Fragmented Nuclei (%): 27%
  Population Healthy Nuclei (%): 63%
  Population Hoechst High Intensity Objects (%): 3%
  Population Membrane Permeable-Phenotype (%): 11%
  Population Mitochondria Different-Phenotype (%): 8%
  Population Mitotic Cells (%): 21%
  Population Normal (%): 96%
  Population Pyknosed Nuclei (%): 8%
  Population Tubulin-Different-Phenotype (%): 7%
  Total Cell Count: 222
[4]
  Population Apoptotic (%): 90%
  Population Fragmented Nuclei (%): 14%
  Population Healthy Nuclei (%): 75%
  Population Hoechst High Intensity Objects (%): 0%
  Population Membrane Permeable-Phenotype (%): 21%
  Population Mitochondria Different-Phenotype (%): 4%
  Population Mitotic Cells (%): 9%
  Population Normal (%): 99%
  Population Pyknosed Nuclei (%): 9%
  Total Cell Count: 112
[5]
  Population Apoptotic (%): 75%
  Population Fragmented Nuclei (%): 25%
  Population Healthy Nuclei (%): 61%
  Population Hoechst High Intensity Objects (%): 2%
  Population Membrane Permeable-Phenotype (%): 4%
  Population Mitochondria Different-Phenotype (%): 2%
  Population Mitotic Cells (%): 24%
  Population Normal (%): 97%
  Population Pyknosed Nuclei (%): 12%
  Population Tubulin-Different-Phenotype (%): 3%
  Total Cell Count: 263
[6]
  Population Apoptotic (%): 90%
  Population Fragmented Nuclei (%): 12%
  Population Healthy Nuclei (%): 79%
  Population Hoechst High Intensity Objects (%): 1%
  Population Membrane Permeable-Phenotype (%): 11%
  Population Mitochondria Different-Phenotype (%): 3%
  Population Mitotic Cells (%): 10%
  Population Normal (%): 98%
  Population Pyknosed Nuclei (%): 7%
  Population Tubulin-Different-Phenotype (%): 7%
  Total Cell Count: 130
[7]
  Population Apoptotic (%): 66%
  Population Fragmented Nuclei (%): 26%
  Population Healthy Nuclei (%): 66%
  Population Hoechst High Intensity Objects (%): 6%
  Population Membrane Permeable-Phenotype (%): 10%
  Population Mitochondria Different-Phenotype (%): 8%
  Population Mitotic Cells (%): 33%
  Population Normal (%): 93%
  Population Pyknosed Nuclei (%): 7%
  Population Tubulin-Different-Phenotype (%): 5%
  Total Cell Count: 252
[8]
  Population Fragmented Nuclei (%): 9%
  Population Healthy Nuclei (%): 83%
  Population Hoechst High Intensity Objects (%): 3%
  Population Membrane Permeable-Phenotype (%): 11%
  Population Mitochondria Different-Phenotype (%): 0%
  Population Normal (%): 96%
  Population Tubulin-Different-Phenotype (%): 7%
  Total Cell Count: 130
[9]
  Population Apoptotic (%): 87%
  Population Fragmented Nuclei (%): 17%
  Population Healthy Nuclei (%): 70%
  Population Hoechst High Intensity Objects (%): 3%
  Population Membrane Permeable-Phenotype (%): 4%
  Population Mitochondria Different-Phenotype (%): 0%
  Population Mitotic Cells (%): 12%
  Population Normal (%): 96%
  Population Pyknosed Nuclei (%): 11%
  Population Tubulin-Different-Phenotype (%): 3%
  Total Cell Count: 361
[10]
  Population Apoptotic (%): 100%
  Population Fragmented Nuclei (%): 16%
  Population Healthy Nuclei (%): 73%
  Population Hoechst High Intensity Objects (%): 2%
  Population Membrane Permeable-Phenotype (%): 9%
  Population Mitochondria Different-Phenotype (%): 4%
  Population Mitotic Cells (%): 0%
  Population Normal (%): 97%
  Population Pyknosed Nuclei (%): 9%
  Population Tubulin-Different-Phenotype (%): 7%
  Total Cell Count: 195
[11]
  Population Apoptotic (%): 91%
  Population Fragmented Nuclei (%): 23%
  Population Healthy Nuclei (%): 64%
  Population Hoechst High Intensity Objects (%): 4%
  Population Membrane Permeable-Phenotype (%): 10%
  Population Mitochondria Different-Phenotype (%): 6%
  Population Mitotic Cells (%): 8%
  Population Normal (%): 95%
  Population Pyknosed Nuclei (%): 11%
  Population Tubulin-Different-Phenotype (%): 6%
  Total Cell Count: 328
[12]
  Population Apoptotic (%): 100%
  Population Fragmented Nuclei (%): 11%
  Population Healthy Nuclei (%): 77%
  Population Hoechst High Intensity Objects (%): 3%
  Population Membrane Permeable-Phenotype (%): 13%
  Population Mitochondria Different-Phenotype (%): 4%
  Population Mitotic Cells (%): 0%
  Population Normal (%): 96%
  Population Pyknosed Nuclei (%): 10%
  Population Tubulin-Different-Phenotype (%): 7%
  Total Cell Count: 184
